Legend:
EMT6 cells = experiment: flow cytometry binding of EDBp-Cy5 to cells; assay type: cell-based; conditions: 1 µM, 37 °C, 60 min
In short: (§1)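 Cells were grown in DMEM with 10% FBS at 37 °C and 5% CO2, then seeded at 1 × 10^6 cells/ml in 6-well plates. They were stained with 1 µM Cy5-labelled test compound, or a Cy5-labelled cyclic control peptide, for 60 min at 37 °C. Cells were washed three times with PBS and analysed by flow cytometry for Cy5 signal.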

MCF7 cells = experiment: flow cytometry binding of EDBp-Cy5 to cells; assay type: cell-based; conditions: 1 µM, 37 °C, 60 min
In short: as §1

MDA-MB-231 cells = experiment: flow cytometry binding of EDBp-Cy5 to cells; assay type: cell-based; conditions: 1 µM, 37 °C, 60 min
In short: as §1

[1] = test system: EDB-FN in MDA-MB-231 cells; experiment: confocal immunofluorescence colocalization with EDB-FN; assay type: cell-based; conditions: confocal microscopy, 1 µM, 37 °C, 2 h
In short: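 MDA-MB-231 cells were seeded at 1 × 10^5 cells/ml in confocal dishes. They were incubated with 1 µM Cy5-labelled test compound for 2 h at 37 °C, washed six times with PBST, and fixed in 4% paraformaldehyde. Permeabilization used 0.25% Triton X-100 and blocking used 5% BSA for 30 min. Anti-EDB-FN mAb (1:1000) was applied overnight at 4 °C. Alexa Fluor 488 anti-rabbit (4 µg/mL) was applied 1 h at RT. Nuclei were stained with DAPI and imaged by confocal microscopy.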

[2] = test system: subcutaneous MDA-MB-231-luc tumor; experiment: NIRF imaging, subcutaneous tumor model mice; assay type: in vivo
In short: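 Female BALB/c-nude mice, 6 weeks old, received 1 × 10^6 MDA-MB-231-luc cells s.c. in PBS with 30% matrigel. The Cy5-labelled test compound (1 µmol) was injected i.v. via tail vein. IVIS whole-body imaging at 48 h used excitation 640 nm and emission 680 nm. Luminescence was read from 10 min after i.p. luciferin 150 mg/kg. Organs and tumour were imaged ex vivo after euthanasia, with semiquantitative fluorescence intensity, n = 3.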

In the case of AVRTSAD-PEG4-K-Cy5 [EDBp-Cy5], the cell binding ability (EMT6 cells) is reported as “moderate”, the cell binding ability (MCF7 cells) is reported as “moderate” and the cell binding ability (MDA-MB-231 cells) is reported as “high”. For the same substance, the “colocalization with EDB-FN” value [1] was “colocalized with EDB-FN”, the “enrichment in subcutaneous tumor (NIRF imaging)” value ([2]; 48 h after i.v. injection of 1 µmol, whole-body imaging) was “significantly enriched” and the “ex vivo distribution in main organs and tumor (NIRF)” value ([2]; 48 h after injection, organs collected, n = 3) was “observed mainly in the kidney and subcutaneous tumor”.
